A selection: hits, their analogues and other compounds. The true share with any hit is near 1.3%.
LYPLA2 counter: LYPLA2 inhibitors, primary screen, counter-screen for PME1 inhibitor project, biochemical, fluorescence polarization, FP-Rh probe ABPP; recombinant LYPLA2; inhibition, % at 5.9 µM; 320,000 compounds, 0.38% hits;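 active = inhibition above the screen-wide mean plus 3 SD, limit set per campaign, cut at about 26% in these data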;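 also: 0% = LYPLA2 with DMSO and 100% = wells lacking LYPLA2 enzyme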
Target sequence (O95372 whole entry, looked up): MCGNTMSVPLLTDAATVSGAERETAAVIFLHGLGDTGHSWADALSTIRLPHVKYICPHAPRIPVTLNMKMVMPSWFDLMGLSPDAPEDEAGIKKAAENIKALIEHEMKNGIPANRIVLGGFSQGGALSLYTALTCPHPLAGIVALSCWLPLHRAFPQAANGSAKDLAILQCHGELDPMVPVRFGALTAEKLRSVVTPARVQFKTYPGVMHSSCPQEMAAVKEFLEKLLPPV
Fam108B counter: mouse Fam108B serine hydrolase inhibitors, primary screen, counter-screen for RBBP9 inhibitor project, biochemical, fluorescence polarization; 300,000 compounds, 0.33% hits; AID 1947, 2009; inhibition, % at 9.51 µM; recombinant Fam108B, FP-Rh probe fluorescence polarization;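 active = inhibition above the screen mean inhibition plus 3 SD, computed separately per campaign, cut at about 18% in these data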;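 also: inhibitors lower polarization as less probe binds the enzyme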
PAD4 FP inh: human PAD4 inhibitors, primary screen, biochemical, fluorescence polarization, 1536-well format | Protein-arginine deiminase type-4 (Homo sapiens), Q9UM07 | recombinant PAD4, RCA probe fluorescence polarization | inhibition, % at 6.36 µM | 330,000 compounds, 0.41% hits;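 active = percent inhibition above a cutoff equal to the mean of all tested compounds plus 3 SD, cut at about 15% in these data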;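 also: 0% = PAD4 with RCA probe and DMSO and 100% = probe without PAD4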
RBBP9 inh: human RBBP9 inhibitors, primary screen, biochemical, fluorescence polarization, FP-Rh probe, HTS; Serine hydrolase RBBP9 (Homo sapiens), O75884; recombinant RBBP9; inhibition, % at 7.94 µM; 220,000 compounds, 0.2% hits; AID 1515, 2009;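 active = inhibition above the campaign mean of all tested compounds plus 3 SD, cut at about 14% in these data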;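 also: plate controls were DMSO wells with RBBP9 for no effect and wells lacking RBBP9 protein for full effect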
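Controls: DMSO-treated enzyme wells and wells lacking RBBP9 | Material: RBBP9 protein | Technique: Fluorescence polarization | Replication: Single well per compound, no replicates | Buffer or medium: Tris-NaCl-Pluronic buffer, pH 8.0 | Timing: 30 min compound preincubation, 45 min probe labeling, 25 °C | Read-out basis: Percent inhibition from mP, scaled between DMSO and no-protein wells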
PME-1 inh: PME-1 inhibitors via competitive probe labeling, primary screen, biochemical, fluorescence polarization, FP-Rh probe, HTS; Protein phosphatase methylesterase 1 (Homo sapiens), Q9Y570; recombinant PME-1; inhibition, % at 5.9 µM; 320,000 compounds, 0.53% hits; AID 2130, 2009;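 active = inhibition above the campaign mean of all compounds plus 3 SD, cut at about 26% in these data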;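 also: competitive labeling of PME-1 active site by serine hydrolase directed probe; 0% = PME-1 with DMSO and 100% = wells lacking PME-1 enzyme; inhibitors block probe labeling so polarization falls and inhibition rises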
LYPLA1 inh: LYPLA1 inhibitors, primary screen, counter-screen for PME1 inhibitor project, biochemical, fluorescence polarization, FP-Rh probe ABPP. recombinant LYPLA1. inhibition, % at 5.9 µM. 320,000 compounds, 0.16% hits. AID 2174, 2009;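 active = inhibition above the mean of all tested compounds plus 3 SD, set per campaign, cut at about 14% in these data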;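 also: inhibitors block serine hydrolase probe labeling of LYPLA1 so polarization falls; 0% = enzyme with DMSO and 100% = wells lacking LYPLA1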
Target sequence (O75608 whole entry, looked up): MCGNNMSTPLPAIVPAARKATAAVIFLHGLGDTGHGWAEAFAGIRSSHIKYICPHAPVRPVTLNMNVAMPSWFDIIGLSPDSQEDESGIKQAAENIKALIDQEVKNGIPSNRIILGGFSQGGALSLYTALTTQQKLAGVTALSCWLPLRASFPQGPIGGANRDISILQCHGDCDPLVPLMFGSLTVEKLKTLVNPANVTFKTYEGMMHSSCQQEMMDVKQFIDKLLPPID
* marks the source's active call; other numbers are inactive results; / = no result given.

SMILES	LYPLA2 counter	Fam108B counter	PAD4 FP inh	RBBP9 inh	PME-1 inh	LYPLA1 inh
O=C(O)CCCNc1cc(N2CCC3(CC2)OCCO3)c2noc3c2c1C(=O)c1ccccc1-3	-1	35*	18*	6	-2	1
CC(=O)Nc1ccc(NC(=O)Nc2cccc(Cl)c2)cc1	-5	13	-5	/	16	-5
CC(=O)NCCc1ccc(C(=O)COC(=O)c2cc(C)oc2C)cc1	/	/	-4	/	/	/
Cc1[nH]c2ccccc2c1/C=N/Nc1nc(Nc2ccccc2)nc(N2CCOCC2)n1	-1	12	3	-9	39*	-9
CS(=O)(=O)N1N=C(c2ccccc2)CC1c1ccc2c(c1)OCO2 (stereo not drawn)	-11	-7	-10	-7	28*	-9
CC(C)C(=O)Nc1cc2c3c(c1)CCC(=O)N3CCC2	3	1	-3	/	-8	1
COc1cccc(-c2nnc(SC(C(=O)c3c[nH]c4ccccc34)c3ccccc3)n2C)c1 (stereo not drawn)	-20	-3	3	-1	56*	-10
Cc1cccc2sc(NNC(=O)c3cc(=O)c4ccccc4o3)nc12	0	4	4	11	47*	-2
O=C(N/N=C/c1c(O)ccc2ccccc12)Nc1ccccc1	-16	11	0	/	28*	-14
Nc1c(C(=O)Nc2ccc(F)cc2)sc2nc(-c3ccco3)ccc12	-13	10	-8	-4	58*	-14
Cc1ccc(S(=O)(=O)N2CCOCC2)cc1NC(=O)COC(=O)c1ccccc1OCc1c(C)noc1C	1	2	3	-6	32*	-3
CC1=Nc2ccccc2/C1=C/c1sc(=O)n(CC(=O)N2CCCC2)c1O	-4	4	-8	-6	5	-1
CCOC(=O)C1CCCN(C(=O)CN2CCN(Cc3ccc(Cl)cc3)C2=O)C1 (stereo not drawn)	2	-7	-5	-2	6	3
Cc1ccc(C)c(NC(=O)COC(=O)c2cc3ccccc3oc2=O)c1	1	/	-1	/	27*	1
CCc1ccc(-c2nc(SCC(=O)NC3CC3)n[nH]2)cc1	1	3	-6	/	0	1
Cc1cccc(N(CC(=O)NCc2ccco2)C(=O)CCC(=O)Nc2nccs2)c1	-6	-2	2	0	-7	-1
COc1ccccc1-c1c(C#N)c(N)nc2c1CCc1ccccc1-2	-13	-1	-14	-10	40*	-8
CC1CCN(C(=O)c2cc(S(=O)(=O)N3CCCCC3)c[nH]2)CC1	1	2	2	/	0	0
Fc1ccc2[nH]c3c(N4CCN(c5ccccc5)CC4)ncnc3c2c1	1	16	-1	7	46*	0
CCOc1ccc(OCCOC(=O)C2CCN(S(=O)(=O)c3ccc(C)c(C)c3)CC2)cc1	-2	0	0	/	9	2
Cc1cc(C)c2c(N)c(C(=O)NN)sc2n1	5	6	-9	7	32*	12
C/C(=N\Nc1nc2ccccc2s1)c1cccs1	8	-1	4	-4	32*	1
C/C(=N\Nc1ccc(S(=O)(=O)Nc2ccccc2)cc1[N+](=O)[O-])c1ccncc1	2	2	-1	-8	9	0
COc1ccc(C(=O)c2c(C(F)(F)F)oc3c2C(=O)c2ccccc2C3=O)cc1OC	0	7	34*	3	4	-4
COc1cc(/C=N/NC(=O)c2cc(C34CC5CC(CC(C5)C3)C4)[nH]n2)ccc1O	-13	21*	0	1	15	-11
SMILES	LYPLA2 counter	Fam108B counter	PAD4 FP inh	RBBP9 inh	PME-1 inh	LYPLA1 inh
CCCCn1c(=O)[nH]c2nc3cc(N)ccc3nc2c1=O	16	9	14	2	23	8
Cc1ccc2c(c1)sc[n+]2Cc1ccccc1	-2	3	22*	-3	3	0
COc1cc2c(C#N)c(N3CCCC3)nc(N)c2c(N)n1	1	2	-9	-6	14	0
Cc1nc(C)c(-c2csc(Nc3cccc(O)c3)n2)s1	-3	11	2	-3	-3	-4
N#CC1=C(N)C(C#N)(C#N)C(c2cccnc2)C2CN(C(=O)OCc3ccccc3)CC=C12 (stereo not drawn)	16	0	1	-8	28*	3
C=CCn1c(C)nnc1SCC(=O)N1CCN(S(=O)(=O)c2ccccc2)CC1	1	1	-1	-5	0	0
CSc1ncc(Cl)c(C(=O)Nc2ccccc2[N+](=O)[O-])n1	2	-1	0	/	-4	0
CCCCN(C)CCCNC(=O)c1cn(CC)c2ccc(S(=O)(=O)N3CCc4ccccc4C3)cc2c1=O	2	2	-2	-7	40*	-3
Cc1cc(Cn2nc(-c3ccccc3)cc2C(=O)NCc2cccc(Br)c2)on1	-67	-25	-7	/	-62	-27
COc1cc(-c2noc(C)n2)cc(OC)c1OC	2	1	-3	2	-1	-2
NS(=O)(=O)c1cccc(NC(=O)Nc2ccccc2)c1	3	5	1	-5	-3	1
O=C(NNc1nc2c(F)cccc2s1)c1cc(=O)c2ccccc2o1	0	4	-5	4	55*	0
CC(C)(C)C1CCC(OC(=O)C[N+]2(C)CCCCC2)CC1 (stereo not drawn)	0	2	5	5	-5	2
Oc1cccc(/C=N/Nc2cc(N3CCCC3)nc(N3CCCC3)n2)c1	5	8	-10	-6	31*	-7
O=C1c2cccc3cccc(c23)C(=O)N1CCN1CCN(CC(O)COc2ccccc2)CC1 (stereo not drawn)	31*	-3	-5	-7	2	3
CCOC(=O)C1CCCN(C(=O)c2ccc(C(=O)c3ccccc3)cc2)C1 (stereo not drawn)	2	/	1	/	-4	1
CCC(C(=O)NC1CCCCCC1)n1nc(C)c2c(C)n(-c3ccccc3)nc2c1=O (stereo not drawn)	-1	4	2	/	0	-6
O=C(N/N=C/c1ccc(O)cc1)c1ccncc1	1	0	0	/	0	1
CCOc1ccc(NC(C(=O)Nc2cccc(C(C)=O)c2)c2ccccc2)cc1 (stereo not drawn)	4	6	-1	-9	32*	-5
COc1ccc(/C=C2/CCc3ccccc3C2=O)cc1OC	9	1	4	-4	6	-2
